pIC50: −log10 of the molar value.
What was measured:
[1] = target: T1, 72 kDa type IV collagenase (Homo sapiens, UniProt P08253); assay: Inhibition of MMP2 using Mca-Pro-Leu-Gly-Leu-Dpa-Ala-Arg as substrate incubated for 30 mins prior to substrate addition measured after 3 hrs by fluorimetric assay
Procedure, shortened: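 It is preincubated with inhibitor at 25 °C for 30 min. Substrate is added from a 25 μM solution and incubated 3 h at 37 °C. Acetic acid quench, fluorescence ex 340/em 405 nm. IC50 from 6 concentrations in triplicate, two runs.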
Target sequence in this assay (P08253 whole entry): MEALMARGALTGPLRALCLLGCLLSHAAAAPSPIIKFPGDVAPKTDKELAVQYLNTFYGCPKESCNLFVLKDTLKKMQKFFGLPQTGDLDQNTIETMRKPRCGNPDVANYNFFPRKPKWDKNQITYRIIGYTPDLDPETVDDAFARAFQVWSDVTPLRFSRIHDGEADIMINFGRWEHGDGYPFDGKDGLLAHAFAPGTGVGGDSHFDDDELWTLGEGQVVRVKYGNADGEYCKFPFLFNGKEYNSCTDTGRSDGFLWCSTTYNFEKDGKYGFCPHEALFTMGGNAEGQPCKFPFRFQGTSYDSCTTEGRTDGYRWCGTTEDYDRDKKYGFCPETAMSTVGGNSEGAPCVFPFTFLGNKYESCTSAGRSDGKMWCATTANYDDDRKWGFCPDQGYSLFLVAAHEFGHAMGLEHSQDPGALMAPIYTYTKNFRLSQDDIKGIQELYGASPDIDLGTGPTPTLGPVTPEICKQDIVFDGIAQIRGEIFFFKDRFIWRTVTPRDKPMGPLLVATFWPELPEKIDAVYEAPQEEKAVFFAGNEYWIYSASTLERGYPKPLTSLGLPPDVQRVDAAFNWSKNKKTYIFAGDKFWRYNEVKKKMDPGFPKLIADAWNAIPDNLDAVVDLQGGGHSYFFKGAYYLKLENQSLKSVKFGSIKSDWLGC

[2] = target: T2, Matrix metalloproteinase-9 (Homo sapiens, UniProt P14780); assay: Inhibition of recombinant MMP9 catalytic site using Mca-Pro-Leu-Gly-Leu-Dpa-Ala-Arg as substrate incubated for 30 mins prior to substrate addition measured after 3 hrs by fluorimetric assay
Procedure, shortened: (§1)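 Recombinant catalytic-domain MMP-8 or MMP-9 (500 pM enzyme solution) is used in Tris-HCl 0.1 M pH 7.5, 0.1 M NaCl, 10 mM CaCl2, 0.05% Brij35, 1 mM APMA. Preincubated with inhibitor 30 min at 25 °C, then substrate (25 μM solution) 3 h at 37 °C. Acetic acid stop, fluorescence 340/405 nm. IC50 from six concentrations in triplicate, run twice.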

Neutrophil collagenase [3] = target: T3, Neutrophil collagenase (Homo sapiens, UniProt P22894); assay: Inhibition of recombinant MMP8 catalytic site using Mca-Pro-Leu-Gly-Leu-Dpa-Ala-Arg as substrate incubated for 30 mins prior to substrate addition measured after 3 hrs by fluorimetric assay; procedure, shortened: as §1
Target sequence in this assay (P22894 whole entry): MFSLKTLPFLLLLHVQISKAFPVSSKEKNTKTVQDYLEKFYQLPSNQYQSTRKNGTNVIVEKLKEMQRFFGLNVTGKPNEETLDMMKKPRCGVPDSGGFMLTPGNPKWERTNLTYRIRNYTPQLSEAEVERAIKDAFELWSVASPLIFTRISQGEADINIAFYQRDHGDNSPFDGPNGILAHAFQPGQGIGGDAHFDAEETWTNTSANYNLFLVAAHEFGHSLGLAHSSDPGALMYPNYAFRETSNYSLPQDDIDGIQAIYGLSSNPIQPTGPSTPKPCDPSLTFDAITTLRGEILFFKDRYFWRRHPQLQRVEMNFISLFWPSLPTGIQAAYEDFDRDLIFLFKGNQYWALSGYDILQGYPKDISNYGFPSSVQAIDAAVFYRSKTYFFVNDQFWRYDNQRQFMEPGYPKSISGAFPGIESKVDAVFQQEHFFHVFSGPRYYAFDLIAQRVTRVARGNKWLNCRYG

[4] = target: T1, 72 kDa type IV collagenase; assay: Inhibition of MMP2 using Mca-Pro-Leu-Gly-Leu-Dpa-Ala-Arg as substrate at 10 uM incubated for 30 mins prior to substrate addition measured after 3 hrs by fluorimetric assay
Procedure, shortened: (§2)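 Buffer: Tris-HCl 0.1 M pH 7.5, 0.1 M NaCl, 10 mM CaCl2, 0.05% Brij35, 1 mM APMA. Compound and enzyme 30 min at 25 °C, then substrate (25 μM solution) 3 h at 37 °C. Acetic acid quench, fluorescence ex 340/em 405 nm.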
Target sequence in this assay (P08253 110-660 limits assumed): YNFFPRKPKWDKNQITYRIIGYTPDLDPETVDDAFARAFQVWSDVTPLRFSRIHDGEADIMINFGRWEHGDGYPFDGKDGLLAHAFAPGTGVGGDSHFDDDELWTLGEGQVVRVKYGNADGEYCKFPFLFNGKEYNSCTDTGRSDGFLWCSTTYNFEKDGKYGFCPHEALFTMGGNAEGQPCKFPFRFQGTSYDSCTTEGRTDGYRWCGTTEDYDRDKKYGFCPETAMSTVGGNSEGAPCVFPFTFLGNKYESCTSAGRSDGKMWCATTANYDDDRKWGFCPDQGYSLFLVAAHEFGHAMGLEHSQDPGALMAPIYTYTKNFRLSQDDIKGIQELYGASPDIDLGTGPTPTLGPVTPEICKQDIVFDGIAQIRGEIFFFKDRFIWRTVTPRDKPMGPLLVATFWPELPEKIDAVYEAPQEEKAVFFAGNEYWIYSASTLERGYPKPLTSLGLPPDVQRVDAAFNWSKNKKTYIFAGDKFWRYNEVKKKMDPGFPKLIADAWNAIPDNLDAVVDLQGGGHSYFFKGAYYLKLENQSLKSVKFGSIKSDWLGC

[5] = target: T2, Matrix metalloproteinase-9; assay: Inhibition of recombinant MMP9 catalytic site using Mca-Pro-Leu-Gly-Leu-Dpa-Ala-Arg as substrate at 10 uM incubated for 30 mins prior to substrate addition measured after 3 hrs by fluorimetric assay
Procedure, shortened: (§3)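 Percent inhibition against control at a single concentration is measured on recombinant catalytic-domain MMP-8 or MMP-9 (500 pM enzyme solution). Tris-HCl 0.1 M pH 7.5 buffer with NaCl, CaCl2, Brij35, 1 mM APMA. Compound and enzyme 30 min at 25 °C, then substrate (25 μM solution) 3 h at 37 °C. Acetic acid stop, fluorescence 340/405 nm.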

[6] = target: T1, 72 kDa type IV collagenase; assay: Inhibition of MMP2 using Mca-Pro-Leu-Gly-Leu-Dpa-Ala-Arg as substrate at 100 uM incubated for 30 mins prior to substrate addition measured after 3 hrs by fluorimetric assay; procedure, shortened: as §2
Target sequence in this assay (P08253 110-660 limits assumed): as above

[7] = target: T2, Matrix metalloproteinase-9; assay: Inhibition of recombinant MMP9 catalytic site using Mca-Pro-Leu-Gly-Leu-Dpa-Ala-Arg as substrate at 100 uM incubated for 30 mins prior to substrate addition measured after 3 hrs by fluorimetric assay; procedure, shortened: as §3
Neutrophil collagenase [8] = target: T3, Neutrophil collagenase; assay: Inhibition of recombinant MMP8 catalytic site using Mca-Pro-Leu-Gly-Leu-Dpa-Ala-Arg as substrate at 100 uM incubated for 30 mins prior to substrate addition measured after 3 hrs by fluorimetric assay; procedure, shortened: as §3
Target sequence in this assay (P22894 101-467 limits assumed): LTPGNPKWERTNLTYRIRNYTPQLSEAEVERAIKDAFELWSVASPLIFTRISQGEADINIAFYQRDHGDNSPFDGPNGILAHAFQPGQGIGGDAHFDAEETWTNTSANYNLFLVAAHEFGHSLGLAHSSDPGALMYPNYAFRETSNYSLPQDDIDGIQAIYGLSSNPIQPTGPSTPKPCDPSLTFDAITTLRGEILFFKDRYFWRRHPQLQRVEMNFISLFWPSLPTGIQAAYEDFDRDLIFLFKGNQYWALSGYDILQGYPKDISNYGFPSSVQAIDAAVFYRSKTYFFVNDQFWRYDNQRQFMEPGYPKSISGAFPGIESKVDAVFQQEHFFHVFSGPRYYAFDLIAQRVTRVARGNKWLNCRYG

T2 sequence (P14780 whole entry): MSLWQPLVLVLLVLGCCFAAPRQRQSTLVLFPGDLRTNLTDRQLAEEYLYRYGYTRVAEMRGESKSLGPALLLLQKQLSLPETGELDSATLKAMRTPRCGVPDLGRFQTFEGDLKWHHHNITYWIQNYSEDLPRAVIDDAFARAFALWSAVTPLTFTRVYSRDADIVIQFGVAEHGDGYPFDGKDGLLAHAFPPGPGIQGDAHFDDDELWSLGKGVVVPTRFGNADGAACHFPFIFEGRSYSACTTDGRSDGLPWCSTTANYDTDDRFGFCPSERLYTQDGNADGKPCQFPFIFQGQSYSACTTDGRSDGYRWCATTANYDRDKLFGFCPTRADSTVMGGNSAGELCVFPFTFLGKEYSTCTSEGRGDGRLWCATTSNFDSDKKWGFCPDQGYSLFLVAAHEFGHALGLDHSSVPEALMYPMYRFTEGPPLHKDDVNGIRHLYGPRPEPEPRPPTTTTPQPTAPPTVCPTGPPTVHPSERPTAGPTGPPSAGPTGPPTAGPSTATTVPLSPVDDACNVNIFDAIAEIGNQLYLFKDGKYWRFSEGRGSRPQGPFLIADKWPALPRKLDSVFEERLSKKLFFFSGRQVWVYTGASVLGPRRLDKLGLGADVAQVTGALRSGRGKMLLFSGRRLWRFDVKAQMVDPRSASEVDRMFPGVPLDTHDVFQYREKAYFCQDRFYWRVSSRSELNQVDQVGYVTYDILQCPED

O=C1NC(=O)C(O)(CC(=O)c2ccc(-c3ccc(Cl)cc3)cc2)C(=O)N1
pIC50 [1]: 6.56
pIC50 [2]: 7.18
pIC50 (Neutrophil collagenase [3]): 6.57

O=C1NC(=O)C(O)(CC(=O)c2ccccc2)C(=O)N1
inhibition [4]: 0%

O=C1NC(=O)C(O)(CC(=O)c2ccc(-c3cccc([N+](=O)[O-])c3)cc2)C(=O)N1
pIC50 [1]: 5.09
pIC50 [2]: 4.56
pIC50 (Neutrophil collagenase [3]): 5.59

O=C1NC(=O)C(O)(CC(=O)c2ccc(-c3ccc(OC(F)(F)F)cc3)cc2)C(=O)N1
pIC50 [1]: 6.84
pIC50 [2]: 7.68
pIC50 (Neutrophil collagenase [3]): 6.15

O=C1NC(=O)C(O)(CC(=O)c2ccc(-c3ccc(CO)cc3)cc2)C(=O)N1
pIC50 [1]: 6.83
pIC50 [2]: 6.25
pIC50 (Neutrophil collagenase [3]): 6.68

O=C1NC(=O)C(O)(CC(=O)c2ccc(C(F)(F)F)cc2)C(=O)N1
inhibition [5]: 11%

O=C1NC(=O)C(O)(CC(=O)c2ccc([N+](=O)[O-])cc2)C(=O)N1
pIC50 (Neutrophil collagenase [3]): 4.20
inhibition [4]: 0%
inhibition [5]: 8%

CSc1ccc(-c2ccc(C(=O)CC3(O)C(=O)NC(=O)NC3=O)cc2)cc1
pIC50 [1]: 6.92
pIC50 [2]: 7.07
pIC50 (Neutrophil collagenase [3]): 6.50

CN(C)C(=O)c1ccc(-c2ccc(C(=O)CC3(O)C(=O)NC(=O)NC3=O)cc2)cc1
pIC50 [1]: 5.87
pIC50 [2]: 5.52
pIC50 (Neutrophil collagenase [3]): 5.69

O=C(Cc1ccc(-c2ccccc2)cc1)CC1(O)C(=O)NC(=O)NC1=O
inhibition [6]: 10%
inhibition [7]: 21%
inhibition (Neutrophil collagenase [8]): 26%

O=C1NC(=O)C(O)(CC(=O)c2ccc(-c3ccsc3)cc2)C(=O)N1
pIC50 [1]: 6.74
pIC50 [2]: 6.80
pIC50 (Neutrophil collagenase [3]): 6.82

CC(=O)c1ccc(-c2ccc(C(=O)CC3(O)C(=O)NC(=O)NC3=O)cc2)cc1
pIC50 [1]: 7.52
pIC50 [2]: 6.77
pIC50 (Neutrophil collagenase [3]): 6.96

CS(=O)(=O)c1ccc(-c2ccc(C(=O)CC3(O)C(=O)NC(=O)NC3=O)cc2)cc1
pIC50 [1]: 7.24
pIC50 [2]: 6.19
pIC50 (Neutrophil collagenase [3]): 7.18

COc1ccc(-c2ccc(C(=O)CC3(O)C(=O)NC(=O)NC3=O)cc2)cc1
pIC50 [1]: 6.92
pIC50 [2]: 6.85
pIC50 (Neutrophil collagenase [3]): 6.74

Cc1ccc(-c2ccc(C(=O)CC3(O)C(=O)NC(=O)NC3=O)cc2)cc1
pIC50 [1]: 6.52
pIC50 [2]: 6.99
pIC50 (Neutrophil collagenase [3]): 6.47

CC(=O)C(c1ccc(-c2ccccc2)cc1)C1(O)C(=O)NC(=O)NC1=O (centres undefined)
inhibition [6]: 38%
inhibition [7]: 28%
inhibition (Neutrophil collagenase [8]): 71%

Reference: ChEMBL document CHEMBL2150857, “Design, synthesis and biological evaluation of 5-hydroxy, 5-substituted-pyrimidine-2,4,6-triones as potent inhibitors of gelatinases MMP-2 and MMP-9” (Eur J Med Chem, 2012)
